Screening results deposited in PubChem by several laboratories.
Rows were chosen to be rich in hits. Some 6.6% of all compounds tested hit in one or more screens of this group.
BAP1 block: inhibitors of BAP1 deubiquitinase, primary screen, biochemical, Ub-AMC fluorescence, kinetic. Ubiquitin carboxyl-terminal hydrolase BAP1 (Homo sapiens), Q92560. recombinant BAP1, Ub-AMC hydrolysis fluorescence kinetic; hits give low values. calls only at 20 µM. 0.48% of 72,000 active. AID 436, 2006;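 active = activity remaining at or below 50% of control, provided the compound also passes the data quality filters; inactive = the rest, including low values that fail the filters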;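 note: 100% = DMSO wells rate and 0% = substrate alone blank rate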
Target sequence (Q92560 whole entry, looked up): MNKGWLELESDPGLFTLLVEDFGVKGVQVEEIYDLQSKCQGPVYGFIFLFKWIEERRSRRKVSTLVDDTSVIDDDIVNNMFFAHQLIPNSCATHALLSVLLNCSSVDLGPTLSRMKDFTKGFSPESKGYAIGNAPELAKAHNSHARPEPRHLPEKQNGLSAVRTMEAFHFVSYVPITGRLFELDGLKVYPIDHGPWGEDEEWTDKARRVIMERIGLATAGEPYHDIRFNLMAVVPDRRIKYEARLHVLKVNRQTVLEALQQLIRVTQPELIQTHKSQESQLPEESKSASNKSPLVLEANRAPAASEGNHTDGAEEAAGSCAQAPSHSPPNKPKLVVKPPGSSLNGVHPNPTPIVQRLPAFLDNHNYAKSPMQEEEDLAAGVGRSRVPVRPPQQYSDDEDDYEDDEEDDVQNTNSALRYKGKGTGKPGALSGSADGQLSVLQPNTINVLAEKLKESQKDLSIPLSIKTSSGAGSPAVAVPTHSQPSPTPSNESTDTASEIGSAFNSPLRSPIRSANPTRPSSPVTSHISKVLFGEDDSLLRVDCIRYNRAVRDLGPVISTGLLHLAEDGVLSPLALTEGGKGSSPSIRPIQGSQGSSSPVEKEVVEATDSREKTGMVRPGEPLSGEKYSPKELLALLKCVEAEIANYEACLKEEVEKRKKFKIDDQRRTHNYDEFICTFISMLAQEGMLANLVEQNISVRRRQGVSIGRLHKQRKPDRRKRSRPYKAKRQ
M1 antagonist: antagonists of rat M1 muscarinic receptor | CHO-M1 cells, Fluo-4 calcium, ACh EC80 antagonist mode; hits give low values | 3.4% of 64,000 active | Muscarinic acetylcholine receptor M1 (Rattus norvegicus), P08482 | B-score at 10 µM | AID 628, 2007;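 active = calcium fluorescence response, raw or row-and-column corrected B-score, differing from the plate sample mean either way at a set confidence level, mostly lower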
HEK293 NFkB inh: inhibitors of PMA/ionomycin-induced NF-kB reporter, primary screen, antigen receptor NF-kB inhibitor project, cell-based, HEK-293 luciferase reporter, luminescence; HEK-293 NF-kB luciferase reporter; inhibition, % at 3 µM; 0.21% of 62,000 active; AID 465, 2006;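 active = inhibition above the mean of all tested compounds plus 3 SD, cut at about 40% in these data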;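 note: 0% = stimulated DMSO wells and 100% = 10 µM reference inhibitor 5653914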
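Material: HEK-293 cells with stable firefly luciferase reporter driven by four HIV NF-kB elements / Also added: PMA plus ionomycin mix as NF-kB-activating stimulus / Compound dosing: 3 µM once, 0.30% DMSO / Times: 1 h pretreatment, 16 h stimulation, 37 °C / Signal: luminescence / Evaluation: per-plate % inhibition versus controls / Benchmarks: DMSO and 10 µM reference inhibitor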
M1 agonist: M1 muscarinic receptor agonists, primary screen, CHO-M1 cells, Fluo-4 calcium, agonist mode; Muscarinic acetylcholine receptor M1; Fluo-4 calcium fluorescence; hits give high values; B-score at 10 µM; 3% of 64,000 active; AID 626, 2007;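 active = fluorescence rise, raw or as B-score row- and column-corrected plate score, outside the 99.7% band of its plate's samples, either direction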
JNK3 inh: JNK3 kinase activity inhibitors, primary screen, biochemical, human, purified enzyme; HTS; 0.61% of 60,000 active; inhibition, % at 8 µM; AID 746, 2007; Mitogen-activated protein kinase 10 (Homo sapiens), P53779; in the data active = inhibition above about 17%;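 note: 0% = DMSO and 100% = reference inhibitor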
HER2 expr 66K: inhibitors of Her2 protein expression, primary screen, SKBR-3 cells, AlphaScreen, 66K library | Receptor tyrosine-protein kinase erbB-2 (Homo sapiens), P04626 | SKBR-3 HER2 protein level, 18-24 h; hits give low values | HER2 level % of control, % at 10 µM | 0.69% of 65,000 active | AID 645, 2007;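 active = HER2 level under 5% of the carrier-only control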;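 note: 100% = DMSO carrier and 0% = 500 nM PU-H71 HSP90 inhibitor; lower value means stronger loss of Her2 protein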
An asterisk follows results filed as active; i = inactive; x = no result given; + = active, no number.

SMILES	BAP1 block	M1 antagonist	HEK293 NFkB inh	M1 agonist	JNK3 inh	HER2 expr 66K
C(=N/n1c2ccccc2c2ccccc21)/c1ccco1	i	0.146	12.5	0.205	-2.7	1.7*
CCOc1ccccc1NC(=O)Cn1nnc(-c2ccc(OCC)c(OCC)c2)n1	i	0.125	-1.0	-0.912	7.9	-20.5*
O=C(c1ccc2c3c(cccc13)CC2)N1CCN(c2ncccn2)CC1	i	0.207	6.8	1.31	-12.8	73.3
O=S(=O)(CC(CN1CCCC1)N1CCCC1)c1ccc2ccccc2c1 (configuration not stated)	i	1.08	31.8	0.166	2.6	-12.8*
O=C(CSc1nnnn1-c1cccc2c1CCCC2)N1CCOCC1	x	2.75*	8.6	-0.112	x	61.9
O=C(Nc1ccccc1C(=O)NCc1ccco1)c1ccccc1	i	-0.654	10.9	0.935	0.2	96.5
O=C(C1CC1c1ccccc1)N1CCOCC1 (configuration not stated)	i	x	15.4	x	1.0	96.7
Cc1c(-c2cccs2)[n+](=O)c2c(n1[O-])CCCC2	i	0.0208	x	-0.0206	-5.9	-30.7*
CC(C)N1CCC2(CC1)N=C(c1ccc3c(c1)OCO3)CC(c1cc(Cl)ccc1O)N2 (configuration not stated)	i	x	13.1	x	1.3	-18.3*
Oc1ccc(-c2[nH]ncc2Oc2ccccc2)c(O)c1O	i	x	x	x	x	x
O=C(c1ccc(-c2ccccc2)cc1)N1CCN(C(=O)c2ccco2)CC1	i	-0.217	13.9	-0.0105	-2.3	103.0
C(=C\c1ccccc1)/CN1CCN(c2ncnc3c2oc2ccccc23)CC1	x	-0.647	17.9	6.86*	x	139.3
CCOC(=O)c1cccc(NC(=O)c2ccc(OC)cc2)c1	i	x	x	x	x	x
COC1(OC)N=C(N)C2(C#N)C(c3ccc4c(c3)OCO4)C12C#N (configuration not stated)	i	0.765	10.5	-0.0844	19.9*	55.2
CCCCC(CC)Cn1c2nc3ccccc3nc2c2c(=N)oc(C)nc21 (configuration not stated)	x	-0.0854	15.9	-0.501	x	0.9*
Cc1cc2nc(NC3=NCN(CCN4CCOCC4)CN3)nc(C)c2cc1C	i	-5.65*	9.8	0.638	-2.1	104.6
CCc1ccc(C2CC(=O)N3CN(c4ccccc4)CSC3=C2C#N)cc1 (configuration not stated)	i	-0.0362	11.6	0.329	-0.1	-17.6*
COc1ccc(-c2csc(=Nc3ccccc3)n2-c2ccccc2)cc1OC	i	x	x	x	x	x
CCCCn1c2nc3ccccc3nc2c2c(=N)oc(C)nc21	x	-0.199	17.7	3.95*	x	78.5
CCCCS(=O)(=O)/C=C\C=C/S(=O)(=O)CCCC	x	0.46	24.8	0.264	x	-17.3*
O=C1c2ccccc2C(=O)C1c1ccncc1	i	-1.2	-19.6	-1.35	50.7*	93.1
Cc1cc(C(=O)Cn2nnc3ccccc3c2=O)c(C)n1-c1c(C)n(C)n(-c2ccccc2)c1=O	i	0.143	13.9	0.318	-3.0	97.5
N=c1n(CCO)c2ccccc2n1CCOc1ccc(Cl)cc1Cl	i	-0.237	8.1	-0.255	-8.4	2.4*
CC(=O)Nc1ccc2oc(-c3cccc(I)c3)nc2c1	i	x	x	x	x	x
CCN1CSC(=S)N(Cc2ccc(OC)cc2)C1	i	x	-0.5	x	x	-11.5*
SMILES	BAP1 block	M1 antagonist	HEK293 NFkB inh	M1 agonist	JNK3 inh	HER2 expr 66K
COC(=O)CNc1n[nH]c(=O)[nH]c1=O	i	x	x	x	x	x
O=C(CCN1CCN(c2ccccc2F)CC1)c1ccc(Br)cc1	i	-1.88	20.6	0.141	-0.5	-16.2*
Oc1ccccc1Nc1nnc(-c2ccccc2)c2ccccc12	i	x	x	x	x	x
COc1ccc(-c2noc(CCC(=O)NCCCN3CCC(C)CC3)n2)cc1	i	-0.177	3.7	-0.146	x	104.6
OC(C#CCN1CCOCC1)(c1ccccc1)C1CC1 (configuration not stated)	i	-0.539	19.7	-0.28	3.5	94.2
COc1ccc(-c2noc(CCC(=O)Nc3cccc(C)c3)n2)cc1	i	0.0555	11.5	-0.157	3.4	117.5
COc1ccc(Cn2c(C)ccc2C)cc1	x	x	x	x	x	71.4
O=C(Nc1sc2c(c1C(=O)Nc1ccccc1)CCCCC2)c1cccnc1	i	x	x	x	x	x
CC1=C(C(=O)OCCOc2ccccc2)C(c2ccc(F)cc2)C2=C(CCCC2=O)N1 (configuration not stated)	i	x	x	x	x	x
CCOC(=O)C1CCCN(C/C(O)=C(\C#N)c2nc(-c3ccccc3)cs2)C1 (configuration not stated)	i	-0.215	9.6	11.5*	9.7	144.6
O=C(COc1ccccc1)NCc1n[nH]c(=S)n1-c1cccc(C(F)(F)F)c1	i	x	x	x	x	x
CCOc1ccccc1C1NC(=O)NC(C)=C1C(=O)OCCSCC (configuration not stated)	i	x	x	x	x	x
CC(=O)Nc1ccccc1NC(=O)C(F)(F)F	i	1.78*	13.1	-0.448	4.9	111.8
CCOC(=O)c1ccc(NS(=O)(=O)c2ccc(-c3ccccc3)cc2)cc1	i	x	x	x	x	x
Cc1nn(C)cc1CNC(=O)c1cnn2c(C(F)F)cc(C3CC3)nc12	i	-0.011	14.0	-0.0668	33.5*	89.4
CC(C)COC(=O)N1CC(O)CC1C(=O)O (configuration not stated)	i	0.68	16.0	0.442	-6.2	-13.9*
CNC(=O)CN(C#N)c1nc(N(C)C)nc(N(C)C)n1	i	-0.0223	1.4	-0.0828	-11.7	-19.6*
CCCSc1nnc(NC(=O)c2sc3nc(-c4cccs4)ccc3c2N)s1	x	x	16.6	x	-3.2	65.1
c1cnc(N2CCN(c3ncnc4c3oc3ccccc34)CC2)nc1	i	-1.51	6.6	3.21*	-3.1	73.4
Cc1ccc(C(=O)Nc2ccc3oc(-c4ccc(Cl)cc4)nc3c2)cc1[N+](=O)[O-]	i	x	x	x	x	x
CCOC(=O)c1ccc(Nc2nc(-c3cc4ccccc4oc3=O)cs2)cc1	i	x	x	x	x	x
Cc1onc(-c2ccccc2Cl)c1C(=O)Nc1ccc(Oc2ccccc2)cc1	i	x	x	x	x	x
O=S(=O)(Cc1ccccc1)N1CCc2ccccc21	i	-0.194	9.4	8.34*	1.3	64.2
COC(=O)c1ccc(S(=O)(=O)N(Cc2cc3cc4c(cc3[nH]c2=O)OCO4)C2CCCCC2)cc1	+	1.29	8.4	-0.199	1.1	69.6
O=C1CC(C=Cc2cccc([N+](=O)[O-])c2)=Nc2ccccc2N1	i	x	x	x	x	x
O=C(NCCCc1ccccc1)c1ccncc1	i	0.322	15.3	-0.0283	10.2	-5.5*
CCC1(CC)Cc2ccccc2C(=O)N1	i	x	x	x	x	x
COc1ccc(C(=O)NC(=O)Nc2cc(C)ccn2)cc1	i	0.974	58.9*	0.139	9.0	92.0
